From PMC9890663 (RSC Advances, 2023)
In brackets after ≈: the same amount, converted by molar mass. Several values for one entry are separate records, joined by “and”; a condition that tells them apart may be missing. Identical values can stand only once. Like-named read-outs stand apart in the source and are kept apart here.

How the values were obtained:
calf thymus DNA (ct-DNA) [1] = conditions: DNA intercalator; cited from earlier work
S. aureus ATCC 25923 = experiment: MIC, broth microdilution; type: cell-based; conditions: Staphylococcus aureus, ATCC25923, 24 h
Summary of the method: (§1)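 Broth microdilution. S. aureus ATCC 25923 followed CLSI M07-A8 at 5 × 10^5 cfu mL−1; Candida strains followed EUCAST yeast method v7.3.1 at 1 × 10^5 cfu mL−1. Test compound from a 50 mg mL−1 DMSO stock was tested from 500 μg mL−1 downward, with final DMSO <1% v/v. MIC was the lowest concentration inhibiting growth after 24 h at 37 °C, read on a plate reader.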

P. aeruginosa PAO1 = experiment: MIC, broth microdilution; type: cell-based; conditions: Pseudomonas aeruginosa, PAO1, 24 h
C. albicans ATCC 10231 [2] = experiment: MIC, broth microdilution; type: cell-based; conditions: Candida albicans, ATCC10231, 24 h
Summary of the method: as §1

MRC-5 cells = experiment: Antiproliferative activity, MTT assay; type: cell-based, human
C. albicans ATCC 10231 [3] = experiment: Inhibition of hyphae formation on Spider medium; type: cell-based, Candida albicans; conditions: 0.5 × MIC, vs DMSO control
C. albicans = conditions: cited from earlier work
C. albicans ATCC 10231 [4] = experiment: Biofilm formation assay, crystal violet staining; type: cell-based, Candida albicans; conditions: MIC of the complexes applied
Summary of the method: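 Candida albicans ATCC 10231 biofilm assay, starting inoculum 1 × 10^6 cfu mL−1. Test compound was applied as two-fold serial dilutions from 3.5 down to 0.05 μg mL−1, then incubated 48 h at 37 °C. Adherent biomass was stained with crystal violet and read at 590.0 nm. The assay was repeated three times.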

[5] = test system: Chromobacterium violaceum CV026; experiment: Anti-quorum sensing disc assay, violacein production; type: cell-based; conditions: 100 μg per disc
Summary of the method: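 Agar-overlay disc assay. Inocula were grown overnight in LB at 30 °C and 180 rpm, with antibiotic for CV026. 50.0 μL of culture was seeded into 0.3% semi-solid LB agar and overlaid on LB plates. CV026 received N-hexanoyl-L-homoserine lactone (final 5.0 μM); S. marcescens ATCC 27117 received no autoinducer. Compound was placed on sterile discs and plates incubated overnight at 30 °C. Pigment inhibition was scored as white halo width (mm), distinct from growth-clearance zones.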

[6] = molecular target: bovine serum albumin (BSA) (Bos taurus, UniProt P02769); experiment: BSA fluorescence emission quenching; type: binding
Summary of the method: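 Tryptophan fluorescence quenching of 5 μM BSA in PBS pH 7.4, titrated with test compound (DMSO stock) up to 130 μM. Excitation was 290.0 nm and spectra were recorded at 295.0–500.0 nm, with quenching monitored at 365.0 nm. Ksv came from a Stern–Volmer plot, and Kq from Ksv with τ0 of 10^-8 s. KA and binding-site number n came from a log(F0−F)/F vs log[complex] plot.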

calf thymus DNA (ct-DNA) [7] = experiment: Competitive EthBr-ct-DNA fluorescence emission study; type: binding
Summary of the method: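 Ethidium bromide displacement on calf thymus DNA in PBS pH 7.4, with ct-DNA quantified by A260 (ε 6.6 × 10^3 M−1 cm−1). [DNA]/[EthBr] was held at 10 while test compound (10 mM DMSO stock) was increased. Excitation was 545.0 nm, emission 550.0–750.0 nm. Ksv and Kq (τ0 10^-8 s) came from the Stern–Volmer equation; KA and n from a log(F0−F)/F vs log[complex] plot.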

Sequence of bovine serum albumin (BSA) (P02769 25-607): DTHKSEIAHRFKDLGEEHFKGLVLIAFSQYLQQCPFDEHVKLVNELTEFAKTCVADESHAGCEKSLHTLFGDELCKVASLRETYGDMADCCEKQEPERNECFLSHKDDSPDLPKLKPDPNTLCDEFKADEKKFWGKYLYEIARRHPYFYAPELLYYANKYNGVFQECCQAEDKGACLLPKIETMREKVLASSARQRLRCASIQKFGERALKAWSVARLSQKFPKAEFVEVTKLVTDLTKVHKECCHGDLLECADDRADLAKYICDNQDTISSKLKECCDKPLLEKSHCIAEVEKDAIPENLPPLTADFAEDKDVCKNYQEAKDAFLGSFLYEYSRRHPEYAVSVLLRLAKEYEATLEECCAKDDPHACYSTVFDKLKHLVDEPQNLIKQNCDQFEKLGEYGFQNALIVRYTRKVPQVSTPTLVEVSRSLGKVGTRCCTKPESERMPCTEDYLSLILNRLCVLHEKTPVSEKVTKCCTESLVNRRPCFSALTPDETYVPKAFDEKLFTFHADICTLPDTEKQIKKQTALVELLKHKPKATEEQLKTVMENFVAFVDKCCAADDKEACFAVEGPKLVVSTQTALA

For `C[n+]1c2ccccc2c(-c2c3ccccc3[n+](C)c3ccccc23)c2ccccc21` [lucigenin], the Hypochromism (calf thymus DNA (ct-DNA) [1]) is given as 50%.
For `COC(=O)c1cnc(-c2cnccn2)cc1C(=O)OC` [py-2pz, dimethyl 6-(pyrazine-2-yl)pyridine-3,4-dicarboxylate], the MIC (S. aureus ATCC 25923) was > 1830 µM and > 500 µg/mL, the MIC (P. aeruginosa PAO1) was > 1830 µM and > 500 µg/mL and the MIC (C. albicans ATCC 10231 [2]) was > 1830 µM and > 500 µg/mL. The IC50 (MRC-5 cells; Homo sapiens, MRC5, 48 h, MRC-5, 48 h treatment) was 120 µg/mL (≈ 439 µM) and the “C. albicans hyphae formation” value (C. albicans ATCC 10231 [3]) was “did not show a potency to inhibit C. albicans filamentous growth”.
For [CuCl2(py-2metz)]n, the MIC (C. albicans) is given as 31.25 µg/mL.
For {[Ag(NO3)(py-2pz)]·0.5H2O}n [Complex 4], the “fold less toxic against MRC-5 than AgSD” value (MRC-5 cells) was 1.7 fold, the “percentage of the formed C. albicans biofilms” value (C. albicans ATCC 10231 [4]) was 62% and the “clear zones of inhibition (antibacterial effect)” value [5] was 5 mm. For the same compound, the Hypochromism ([6]; BSA fluorescence at 365.0 nm) was 60.5%, the K sv ([6]; Stern-Volmer constant, BSA 5 μM, PBS pH 7.4) was “(2.10 ± 0.02) × 10^4 M^−1” and the “K A” value ([6]; binding constant, BSA) was 21500 M⁻¹. The K q ([6]; quenching rate constant, BSA) was 2.1e+12 M⁻¹ s⁻¹, the Hypochromism (calf thymus DNA (ct-DNA) [7]; EthBr-ct-DNA fluorescence) was 15.4% and the K sv (calf thymus DNA (ct-DNA) [7]; Stern-Volmer constant, EthBr-ct-DNA, PBS pH 7.4) was “(1.14 ± 0.01) × 10^3 M^−1”. For the same compound, the “K A” value (calf thymus DNA (ct-DNA) [7]; binding constant, ct-DNA) was 2000 M⁻¹ and the K q (calf thymus DNA (ct-DNA) [7]; quenching constant, EthBr-ct-DNA) was 1.14e+11 M⁻¹ s⁻¹.
